{
  "source": "ChEMBL document CHEMBL1142981",
  "about": "“Identification and synthesis of a novel selective partial PPARdelta agonist with full efficacy on lipid metabolism in vitro and in vivo” (J Med Chem, 2007)",
  "key": {"[1]": {"molecular_target": "T1, Peroxisome proliferator-activated receptor gamma (Homo sapiens, UniProt P37231)", "T1 sequence (P37231 whole entry)": "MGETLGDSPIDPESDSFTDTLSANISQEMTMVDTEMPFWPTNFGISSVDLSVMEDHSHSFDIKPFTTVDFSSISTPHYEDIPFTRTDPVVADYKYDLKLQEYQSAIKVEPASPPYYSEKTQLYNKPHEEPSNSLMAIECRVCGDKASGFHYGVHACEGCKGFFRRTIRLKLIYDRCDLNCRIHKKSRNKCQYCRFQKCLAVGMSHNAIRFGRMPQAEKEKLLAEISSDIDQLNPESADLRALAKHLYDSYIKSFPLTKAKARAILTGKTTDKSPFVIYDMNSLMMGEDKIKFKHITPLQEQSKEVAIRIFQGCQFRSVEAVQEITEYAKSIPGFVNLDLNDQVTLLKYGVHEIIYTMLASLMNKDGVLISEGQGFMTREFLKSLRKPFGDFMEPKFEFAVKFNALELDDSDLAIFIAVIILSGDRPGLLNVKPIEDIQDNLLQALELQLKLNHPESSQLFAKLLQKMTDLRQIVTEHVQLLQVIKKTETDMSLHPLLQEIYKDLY", "assay_type": "cell-based, HEK293"}, "[2]": {"test": "Plasma Cmax in Sprague-Dawley rat at 2.06 mg/kg, po", "assay_type": "ADME, organism-based", "set-up": "dose 2.06 mg/kg, route oral", "method_in_brief": "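Male SD rats received a single p.o. or i.v. dose (n = 8 per route) in 5% ethanol, 10% HPCD and phosphate buffer, pH 7.5-8.0. At 5, 15, 30, 60, 90, 120, 240 and 360 min one rat was sacrificed per time point. EDTA plasma was assayed by high turbulence LC-MS/MS. Cmax and bioavailability were taken from oral dosing; volume of distribution is at steady state.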"}, "[3]": {"test": "Half life in Sprague-Dawley rat at 2.06 mg/kg, po", "assay_type": "ADME, organism-based", "set-up": "dose 2.06 mg/kg, route oral", "conditions": "in vivo", "method_in_brief": "(§1)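 Male SD rats dosed once i.v. or p.o. (n = 8 per route), vehicle 5% ethanol, 10% HPCD, phosphate buffer pH 7.5-8.0. One animal sacrificed at each of 5, 15, 30, 60, 90, 120, 240 and 360 min; EDTA plasma analysed by high turbulence LC-MS/MS. Each data point represents one animal.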"}, "Mus musculus [4]": {"tested_on": "Mus musculus", "test": "Decrease in triglycerides level in human ApoB100/CETP transgenic mouse at 10 mg/kg, po after 6 weeks relative to control", "assay_type": "functional", "set-up": "scale not given: the % may be the effect or the level left"}, "Mus musculus [5]": {"tested_on": "Mus musculus", "test": "Decrease in total cholesterol level in human ApoB100/CETP transgenic mouse at 5 mg/kg, po after 6 weeks relative to control", "assay_type": "functional", "set-up": "scale not given: the % may be the effect or the level left"}, "[6]": {"molecular_target": "T2, Peroxisome proliferator-activated receptor gamma (Mus musculus) (UniProt P37238)", "T2 sequence (whole entry)": "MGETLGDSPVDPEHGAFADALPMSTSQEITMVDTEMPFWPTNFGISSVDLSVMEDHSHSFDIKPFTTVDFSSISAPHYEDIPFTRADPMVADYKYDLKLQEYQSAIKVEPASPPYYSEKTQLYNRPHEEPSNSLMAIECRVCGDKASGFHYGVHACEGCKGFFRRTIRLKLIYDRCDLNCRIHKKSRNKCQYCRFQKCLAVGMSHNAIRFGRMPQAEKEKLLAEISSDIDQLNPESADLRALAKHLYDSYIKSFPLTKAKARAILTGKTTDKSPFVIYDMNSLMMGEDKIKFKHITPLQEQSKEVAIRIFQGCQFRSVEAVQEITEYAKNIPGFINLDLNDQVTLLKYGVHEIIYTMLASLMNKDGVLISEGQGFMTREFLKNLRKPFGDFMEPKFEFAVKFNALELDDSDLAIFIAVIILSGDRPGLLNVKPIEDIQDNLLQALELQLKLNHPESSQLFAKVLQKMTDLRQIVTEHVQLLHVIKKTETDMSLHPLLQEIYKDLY", "test": "Agonist activity at mouse PPAR gamma expressed in HEK293 cells up to 30 uM by PPAR-GAL4 transactivation assay", "assay_type": "functional, cell-based"}, "[7]": {"test": "Clearance in Sprague-Dawley rat at 1.06 mg/kg, iv", "assay_type": "ADME, organism-based", "set-up": "dose 1.06 mg/kg, route intravenous", "conditions": "in vivo", "method_in_brief": "as §1"}, "[8]": {"molecular_target": "T3, Peroxisome proliferator-activated receptor alpha (Homo sapiens, UniProt Q07869)", "T3 sequence (Q07869 whole entry)": "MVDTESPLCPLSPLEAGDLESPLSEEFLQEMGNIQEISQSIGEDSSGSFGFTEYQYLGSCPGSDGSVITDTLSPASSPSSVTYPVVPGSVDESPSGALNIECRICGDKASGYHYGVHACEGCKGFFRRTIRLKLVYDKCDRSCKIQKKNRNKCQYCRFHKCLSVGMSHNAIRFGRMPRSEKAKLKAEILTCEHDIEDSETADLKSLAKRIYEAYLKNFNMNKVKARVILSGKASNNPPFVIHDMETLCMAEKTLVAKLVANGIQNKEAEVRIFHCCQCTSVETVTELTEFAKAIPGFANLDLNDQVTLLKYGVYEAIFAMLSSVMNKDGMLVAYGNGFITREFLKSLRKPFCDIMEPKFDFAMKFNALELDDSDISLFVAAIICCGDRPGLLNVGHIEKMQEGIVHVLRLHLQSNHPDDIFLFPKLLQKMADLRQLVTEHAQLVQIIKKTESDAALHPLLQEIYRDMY", "test": "Activity at human liver PPAR alpha expressed in HEK293 cells by PPAR-GAL4 transactivation assay", "assay_type": "cell-based"}, "Mus musculus [9]": {"tested_on": "Mus musculus", "test": "Decrease in insulin level in human ApoB100/CETP transgenic mouse at 5 mg/kg, po after 6 weeks by ELISA relative to control", "assay_type": "functional", "set-up": "scale not given: the % may be the effect or the level left"}, "Mus musculus [10]": {"tested_on": "Mus musculus", "test": "Decrease in triglycerides level in human ApoB100/CETP transgenic mouse at 20 mg/kg, po after 6 weeks relative to control", "assay_type": "functional", "set-up": "scale not given: the % may be the effect or the level left"}, "[11]": {"molecular_target": "T4, Peroxisome proliferator-activated receptor alpha (Homo sapiens) (UniProt Q07869)", "T4 sequence (whole entry)": "T3 sequence (Q07869 whole entry)", "test": "Activity at human liver PPAR alpha expressed in HEK293 cells by GAL4 transactivation assay relative to NNC61-4655", "assay_type": "cell-based"}, "Mus musculus [12]": {"tested_on": "Mus musculus", "test": "Increase in HDL level in human ApoB100/CETP transgenic mouse at 5 mg/kg, po after 6 weeks relative to control", "assay_type": "functional"}, "Mus musculus [13]": {"tested_on": "Mus musculus", "test": "Decrease in LDL level in human ApoB100/CETP transgenic mouse at 20 mg/kg, po after 6 weeks relative to control", "assay_type": "functional", "set-up": "scale not given: the % may be the effect or the level left"}, "Mus musculus [14]": {"tested_on": "Mus musculus", "test": "Increase in HDL level in human ApoB100/CETP transgenic mouse at 10 mg/kg, po after 6 weeks relative to control", "assay_type": "functional"}, "Mus musculus [15]": {"tested_on": "Mus musculus", "test": "Decrease in LDL level in human ApoB100/CETP transgenic mouse at 5 mg/kg, po after 6 weeks relative to control", "assay_type": "functional", "set-up": "scale not given: the % may be the effect or the level left"}},
  "note": "pEC50: −log10 of the molar value. The source made the active and inactive calls. The calls are words filed in the database; no cut-off is given here.",
  "data": [
    {"smiles": "O=C(O)COc1ccc(SCC=C(c2ccc(Br)cc2)c2ccc(Br)cc2)cc1Cl", "values": [
      {"measurement": "pEC50", "setting": "[1]", "value": "< 5.00"},
      {"measurement": "Cmax", "setting": "[2]", "value": 508, "unit": "ng/mL"},
      {"measurement": "half-life", "setting": "[3]", "value": 59, "unit": "min"},
      {"measurement": "Activity", "setting": "Mus musculus [4]", "value": 7, "unit": "%"},
      {"measurement": "Activity", "setting": "Mus musculus [5]", "value": 19, "unit": "%"},
      {"measurement": "Activity", "setting": "[6]", "value": "inactive"},
      {"measurement": "clearance", "setting": "[7]", "value": 11.9, "unit": "mL/min/kg"},
      {"measurement": "pEC50", "setting": "[8]", "value": "< 5.00"},
      {"measurement": "Activity", "setting": "Mus musculus [9]", "value": 11, "unit": "%"},
      {"measurement": "Activity", "setting": "Mus musculus [10]", "value": 5, "unit": "%"},
      {"measurement": "Efficacy", "setting": "[11]", "value": "> 12", "unit": "%"},
      {"measurement": "Activity", "setting": "Mus musculus [12]", "value": 24, "unit": "%"},
      {"measurement": "Activity", "setting": "Mus musculus [13]", "value": 35, "unit": "%"},
      {"measurement": "Activity", "setting": "Mus musculus [14]", "value": 14, "unit": "%"},
      {"measurement": "Activity", "setting": "Mus musculus [15]", "value": 7, "unit": "%"}
    ]}
  ]
}
